From PubChem BioAssay AID463078 (The Scripps Research Institute Molecular Screening Center, 2010)
Calls of active or inactive are those of the source.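 Rule for the calls: active = fold change below the hit cutoff of 0.7; inactive = the rest.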

Biological target: Nuclear receptor ROR-alpha (Homo sapiens) (UniProt P35398)
Test: decrease of GAL4-RORa LBD luciferase signal – cell-based, luminescence, assay provider, RORA inverse agonist project, late-stage follow-up (AID 463078)
Conditions: HEK293T GAL4-RORa LBD luciferase reporter, 20 h; at 10 µM; stronger effect = lower value
Procedure, shortened: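 System: HEK293T cells with GAL4-RORα LBD and UAS-luciferase. Incubation: 20 h compound exposure. Control set: DMSO vehicle wells. Signal: luminescence. Repeats: six replicates per compound. Evaluation: fold change in luminescence, treated versus DMSO-treated cells, replicate-averaged. Compound: single nominal 10 µM dose per test compound.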

Nuclear receptor ROR-alpha (Homo sapiens), sequence (P35398 whole entry, looked up, the tested form may be a part): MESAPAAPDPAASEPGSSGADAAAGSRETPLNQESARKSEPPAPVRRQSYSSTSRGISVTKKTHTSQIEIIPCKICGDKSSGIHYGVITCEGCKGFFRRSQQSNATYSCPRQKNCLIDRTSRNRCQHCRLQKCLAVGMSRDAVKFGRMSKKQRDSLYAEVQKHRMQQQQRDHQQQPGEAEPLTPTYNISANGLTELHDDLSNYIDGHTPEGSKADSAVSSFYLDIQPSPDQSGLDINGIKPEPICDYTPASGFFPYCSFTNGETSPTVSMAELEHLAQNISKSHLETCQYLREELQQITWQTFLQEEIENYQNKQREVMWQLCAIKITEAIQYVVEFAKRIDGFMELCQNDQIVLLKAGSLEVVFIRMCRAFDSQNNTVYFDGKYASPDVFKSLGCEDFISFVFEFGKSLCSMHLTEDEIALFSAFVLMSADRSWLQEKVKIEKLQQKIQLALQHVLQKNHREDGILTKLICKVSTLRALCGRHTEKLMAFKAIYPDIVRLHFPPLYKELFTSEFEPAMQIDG

| Compound | fold change |
| --- | --- |
| O=C(Nc1ccc(C(O)(C(F)(F)F)C(F)(F)F)cc1)c1ccc(Cl)cc1 | 1.23 (inactive) |
| O=C(Nc1ccc(C(O)(C(F)(F)F)C(F)(F)F)cc1)c1ccc(F)cc1F | 1.71 (inactive) |
| O=C(Nc1ccc(C(O)(C(F)(F)F)C(F)(F)F)cc1)c1ccc(F)cc1Cl | 1.1 (inactive) |

Second part, the compound after the results:

| fold change | Compound |
| --- | --- |
| 0.806 (inactive) | O=C(Nc1ccc(C(O)(C(F)(F)F)C(F)(F)F)cc1)c1ccccc1C(F)(F)F |
| 0.63 | O=S(=O)(Nc1ccc(C(O)(C(F)(F)F)C(F)(F)F)cc1)c1cccs1 |
| 0.944 (inactive) | O=C(Nc1ccc(C(O)(C(F)(F)F)C(F)(F)F)cc1)c1c(F)cccc1F |
